Measurements taken from ChEMBL document CHEMBL1140037, “Effect of cathepsin K inhibitors on bone resorption” (J Med Chem, 2008).
Activity calls are given as the source filed them. The calls are words filed in the database; no cut-off is given here.

Experiments:
Cathepsin K [1] = target: T1, Cathepsin K (Rattus norvegicus, UniProt O35186); test: Inhibition of rat recombinant cathepsin K expressed in Sf21 cells by fluorescence assay
T1 sequence (O35186 whole entry): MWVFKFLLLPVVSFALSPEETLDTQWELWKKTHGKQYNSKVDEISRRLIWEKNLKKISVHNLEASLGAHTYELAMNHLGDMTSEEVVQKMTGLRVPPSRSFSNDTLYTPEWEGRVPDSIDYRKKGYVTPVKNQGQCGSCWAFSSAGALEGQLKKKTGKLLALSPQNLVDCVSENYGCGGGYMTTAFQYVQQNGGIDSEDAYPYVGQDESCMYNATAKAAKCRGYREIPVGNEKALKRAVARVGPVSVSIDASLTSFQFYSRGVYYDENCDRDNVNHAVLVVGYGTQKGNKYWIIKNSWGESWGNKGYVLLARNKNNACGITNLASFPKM

Cynomolgus monkey [2] = test: Antibone resorptive activity in cynomolgus monkey assessed as reduction of C-terminal telopeptidase of type 1 collagen degradation at 2 mg/kg/day, po measured after 8 hrs after 7 days of administration by CrossLaps ELISA; type: functional, organism-based; conditions: Macaca fascicularis
Method in brief: (§1)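 Cynomolgus monkeys given 2 mg/kg orally once daily for 14 days. CTx measured by CrossLaps ELISA before and 8 h after dosing on day 1 and on days 7 and 14, and at 24 h after the first dose. Vehicle group run in parallel to allow for daily CTx fluctuation. Means and SEM, n = 4, 5; t-test against vehicle control.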

[3] = Volume of distribution at steady state in Sprague-Dawley rat at 1 mg/mL/kg, iv; type: ADME, organism-based; conditions: in vivo, read-out: Vdss
[4] = Drug level in Sprague-Dawley rat bone marrow at 100 mg/kg/day, po for 11 days measured on 25 hrs after final administration; type: ADME, organism-based; design: route oral; conditions: read-out: Drug uptake
Method in brief: (§2)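 Rats dosed orally with 100 mg/kg once daily for 11 days. Compound concentration in bone marrow and serum measured 25 h after the final dose on day 11. BM/serum ratio calculated from the two concentrations.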

[5] = Plasma clearance in Sprague-Dawley rat at 1 mg/mL/kg, iv; type: ADME, organism-based
Cynomolgus monkey [6] = test: Antibone resorptive activity in cynomolgus monkey assessed as reduction of C-terminal telopeptidase of type 1 collagen degradation at 2 mg/kg/day, po measured before 8 hrs after first administration by CrossLaps ELISA; type: functional, organism-based; conditions: Macaca fascicularis; method in brief: as §1
[7] = Half life in Sprague-Dawley rat at 1 mg/mL/kg, iv; type: ADME, organism-based; conditions: in vivo
Cynomolgus monkey [8] = test: Antibone resorptive activity in cynomolgus monkey assessed as reduction of cathepsin K-mediated C-terminal telopeptidase of type 1 collagen degradation at 2 mg/kg/day, po measured after 8 hrs after 14 days of administration by CrossLaps ELISA; type: functional, organism-based; conditions: Macaca fascicularis; method in brief: as §1
[9] = Ratio of drug level in bone marrow to serum in po dosed Sprague-Dawley rat; type: ADME, organism-based; conditions: in vivo; method in brief: as §2
Cynomolgus monkey [10] = test: Antibone resorptive activity in cynomolgus monkey assessed as reduction of C-terminal telopeptidase of type 1 collagen degradation at 2 mg/kg/day, po measured before 8 hrs after 14 days of administration by CrossLaps ELISA; type: functional, organism-based; conditions: Macaca fascicularis; method in brief: as §1
Cynomolgus monkey [11] = test: Antibone resorptive activity in cynomolgus monkey assessed as reduction of C-terminal telopeptidase of type 1 collagen degradation at 2 mg/kg/day, po measured before 8 hrs after 7 days of administration by CrossLaps ELISA; type: functional, organism-based; conditions: Macaca fascicularis; method in brief: as §1
[12] = Bioavailability in Sprague-Dawley rat at 3 mg/5 mL/kg, po; type: ADME, organism-based; conditions: in vivo
Cynomolgus monkey [13] = test: Antibone resorptive activity in cynomolgus monkey assessed as reduction of C-terminal telopeptidase of type 1 collagen degradation at 2 mg/kg/day, po measured after 24 hrs after first administration by CrossLaps ELISA; type: functional, organism-based; conditions: Macaca fascicularis; method in brief: as §1
Rattus norvegicus [14] = test: Antibone resorptive activity in Sprague-Dawley rat assessed as inhibition of cathepsin K-mediated C-terminal telopeptidase of type 1 collagen degradation at 100 mg/kg/day, po for 11 days measured on 24 hrs after final administration by RatLaps ELISA; type: functional; design: scale not given: the % may be the effect or the level left
Method in brief: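 Intact rats dosed orally with 100 mg/kg once daily for 11 days. Urine collected for 24 h after the final dose on day 11; CTx measured by RatLaps ELISA. Inhibition expressed as percentage of vehicle-treated controls.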

[15] = Drug level in Sprague-Dawley rat serum at 100 mg/kg/day, po for 11 days measured on 25 hrs after final administration; type: ADME, organism-based; design: route oral; conditions: read-out: Drug uptake; method in brief: as §2
Cynomolgus monkey [16] = test: Toxicity in cynomolgus monkey at 2 mg/kg/day, po for 14 days; type: organism-based, Macaca fascicularis; design: route oral; conditions: in vivo, 336 h
[17] = Volume of distribution at steady state in Sprague-Dawley rat at 4 umol/mL/kg, iv; type: ADME, organism-based; conditions: in vivo, read-out: Vdss
Method in brief: (§3)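 Male Sprague-Dawley rats, cassette dosing, iv and oral. Plasma levels by LC-MS/MS. Half-life is the noncompartmental terminal elimination estimate. Clearance, steady-state volume of distribution and bioavailability derived from the profiles.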

[18] = (§4) Bioavailability in Sprague-Dawley rat at 10 umol/5 mL/kg, po; type: ADME, organism-based; conditions: Sprague-Dawley, in vivo, 10 umol/5 mL/kg; method in brief: as §3
[19] = Half life in Sprague-Dawley rat at 4 umol/mL/kg, iv; type: ADME, organism-based; conditions: in vivo; method in brief: as §3
[20] = Plasma clearance in Sprague-Dawley rat at 4 umol/mL/kg, iv; type: ADME, organism-based; method in brief: as §3
Cathepsin S = Cathepsin S (Homo sapiens, UniProt P25774); test: Inhibition of human recombinant cathepsin S by fluorescence assay
Method in brief: (§5)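 Recombinant human cathepsins K, L and S, inhibition read in a fluorescence assay; IC50 values reported.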

Cathepsin K [21] = target: T2, Cathepsin K (Homo sapiens, UniProt P43235); test: Inhibition of human recombinant cathepsin K by fluorescence assay; method in brief: as §5
T2 sequence (P43235 whole entry): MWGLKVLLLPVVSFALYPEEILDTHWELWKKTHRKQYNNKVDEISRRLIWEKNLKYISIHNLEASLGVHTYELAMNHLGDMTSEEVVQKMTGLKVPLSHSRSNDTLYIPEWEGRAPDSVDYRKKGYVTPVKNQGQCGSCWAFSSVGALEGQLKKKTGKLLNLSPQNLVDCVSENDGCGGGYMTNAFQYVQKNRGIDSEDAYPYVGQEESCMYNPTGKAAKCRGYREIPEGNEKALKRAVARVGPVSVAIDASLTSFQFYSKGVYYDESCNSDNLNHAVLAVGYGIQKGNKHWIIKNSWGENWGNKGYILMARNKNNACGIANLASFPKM

Procathepsin L = Procathepsin L (Homo sapiens, UniProt P07711); test: Inhibition of human recombinant cathepsin L by fluorescence assay; method in brief: as §5
Rattus norvegicus [22] = test: as §4; type: ADME, organism-based; conditions: in vivo; method in brief: as §3

Chain of Cathepsin S (P25774 whole entry): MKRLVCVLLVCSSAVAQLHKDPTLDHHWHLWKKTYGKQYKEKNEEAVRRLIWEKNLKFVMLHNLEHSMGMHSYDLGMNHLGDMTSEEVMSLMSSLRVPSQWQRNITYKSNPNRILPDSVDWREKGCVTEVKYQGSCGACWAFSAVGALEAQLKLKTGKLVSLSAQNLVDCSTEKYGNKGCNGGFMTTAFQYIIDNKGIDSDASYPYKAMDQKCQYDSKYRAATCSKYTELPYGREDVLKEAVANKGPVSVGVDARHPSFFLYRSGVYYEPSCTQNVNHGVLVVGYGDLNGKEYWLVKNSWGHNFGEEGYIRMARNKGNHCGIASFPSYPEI
Chain of Procathepsin L (P07711 whole entry): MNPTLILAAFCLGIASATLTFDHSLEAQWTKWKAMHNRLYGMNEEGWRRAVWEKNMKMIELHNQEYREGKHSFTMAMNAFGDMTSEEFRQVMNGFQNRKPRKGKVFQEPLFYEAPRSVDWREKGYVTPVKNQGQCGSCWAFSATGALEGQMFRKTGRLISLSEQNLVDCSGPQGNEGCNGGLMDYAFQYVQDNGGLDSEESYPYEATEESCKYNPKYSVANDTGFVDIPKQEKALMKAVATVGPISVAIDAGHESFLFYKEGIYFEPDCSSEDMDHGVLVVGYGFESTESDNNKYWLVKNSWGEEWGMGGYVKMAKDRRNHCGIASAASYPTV

| SMILES | IC50 (Cathepsin K [1]) [nM] | concentration at 25 h [4] [nM] | Drug uptake [9] | concentration at 25 h [15] [nM] | Vd [17] [L/kg] | bioavailability [18] [%] | half-life [19] [h] | clearance [20] [mL/min/kg] | IC50 (Cathepsin S) [nM] | IC50 (Cathepsin K [21]) [nM] | IC50 (Procathepsin L) [nM] | Vd [3] [L/kg] | clearance [5] [mL/min/kg] | half-life [7] [h] | bioavailability [12] [%] | Activity (Rattus norvegicus [14]) [%] | further results |
| --- | --- | --- | --- | --- | --- | --- | --- | --- | --- | --- | --- | --- | --- | --- | --- | --- | --- |
| CN1C(=O)NC2(CCN(Cc3cc4cnc(C#N)nc4n3CC(C)(C)C)CC2)C1=O | 12 | 302 | 4.7 | 64 | 4.3 | 144 | 1.4 | 35 |  |  |  |  |  |  |  | 6.8 |  |
| CC(C)(C)Cn1c(CN2C(=O)C3(CCNCC3)c3cc(F)ccc32)cc2cnc(C#N)nc21 | 78 | 119000 | 99 | 1200 |  |  |  |  |  |  |  | 78.4 | 132 | 6.6 | 36 | 36.2 |  |
| CCCN1C(=O)NC2(CCN(Cc3cc4cnc(C#N)nc4n3CC(C)(C)C)CC2)C1=O |  | 832 | 1.5 | 545 | 6.7 | 58 | 1.9 | 45 | > 1000 | < 1 | > 1000 |  |  |  |  | 11.3 |  |
| COc1ccc2c(c1)C1(CCNCC1)C(=O)N2Cc1cc2cnc(C#N)nc2n1CC(C)(C)C | 44 | 45800 | 159 | 288 |  |  |  |  | > 1000 | < 1 | > 1000 | 73.6 | 182 | 4.9 | 29 | 68 |  |

Further lines, with some results ahead:

| IC50 (Cathepsin K [1]) [nM] | concentration at 25 h [4] [nM] | Drug uptake [9] | concentration at 25 h [15] [nM] | Vd [17] [L/kg] | bioavailability [18] [%] | half-life [19] [h] | clearance [20] [mL/min/kg] | IC50 (Cathepsin S) [nM] | IC50 (Cathepsin K [21]) [nM] | IC50 (Procathepsin L) [nM] | SMILES | Vd [3] [L/kg] | clearance [5] [mL/min/kg] | half-life [7] [h] | bioavailability [12] [%] | Activity (Rattus norvegicus [14]) [%] | further results |
| --- | --- | --- | --- | --- | --- | --- | --- | --- | --- | --- | --- | --- | --- | --- | --- | --- | --- |
| 30 | 33500 | 34.9 | 960 |  |  |  |  |  |  |  | CC(C)(C)Cn1c(CN2C(=O)CC3(CCNCC3)C2=O)cc2cnc(C#N)nc21 | 97.2 | 238 | 4.7 | 98 | 73.2 | Activity (Cynomolgus monkey [2]): Active; Activity (Cynomolgus monkey [6]): Active; Activity (Cynomolgus monkey [8]): Active; Activity (Cynomolgus monkey [10]): Active; Activity (Cynomolgus monkey [11]): Active; Activity (Cynomolgus monkey [13]): Active; Activity (Cynomolgus monkey [16]): Non-toxic |
| 27 | 17600 | 132 | 133 | 17.3 | 49 | 2.8 | 85 |  |  |  | CCCN1CCC2(CC1)NC(=O)N(Cc1cc3cnc(C#N)nc3n1CC(C)(C)C)C2=O |  |  |  |  | 89.9 |  |
| 76 |  |  |  | 59.2 |  | 3.3 | 245 | > 1000 | < 1 | > 1000 | CC(C)(C)Cn1c(CN2C(=O)NC3(CCNCC3)C2=O)cc2cnc(C#N)nc21 |  |  |  |  |  | Activity (Rattus norvegicus [22]): Not Active |
|  | 381 | 0.7 | 557 | 5.9 | 42 | 1.6 | 78.3 | > 1000 | < 1 | > 1000 | CC(C)(C)Cn1c(CN2CCC3(CC2)NC(=O)NC3=O)cc2cnc(C#N)nc21 |  |  |  |  | -7.9 |  |
